{"source": "ChEMBL document CHEMBL4334542", "about": "“Antimalarial N 1,N 3-Dialkyldioxonaphthoimidazoliums: Synthesis, Biological Activity, and Structure-activity Relationships” (ACS Med Chem Lett, 2020)", "key": {"[1]": {"test": "Time at which plasma concentration stays above in vitro IC50 for asexual stage of Plasmodium falciparum 3D7 infected in erythrocytes in C57BL/6 mouse at 20 mg/kg, po", "type": "ADME, organism-based", "details": "in vivo"}, "Plasmodium falciparum [2]": {"tested_on": "Plasmodium falciparum", "test": "Antimalarial activity against Plasmodium falciparum K1 incubated for 48 hrs by [3H]-hypoxanthine incorporation assay", "type": "functional, organism-based"}, "[3]": {"test": "Oral bioavailability in C57BL/6 mouse at 20 mg/kg measured upto 24 hrs by LCMS analysis", "type": "ADME, organism-based", "details": "in vivo"}, "Plasmodium falciparum [4]": {"tested_on": "Plasmodium falciparum", "test": "Antimalarial activity against asexual stage of Plasmodium falciparum NF54 assessed as reduction in parasite growth incubated for 96 hrs by SYBR Green I dye-based fluorescence assay", "type": "functional, organism-based", "details": "NF54, 96 h", "summary_of_the_method": "(§1)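 Asexual NF54, K1 and W2 parasites; proliferation read as SYBR Green I fluorescence. IC50 is the concentration giving 50% of the net SYBR Green I fluorescence of untreated control cultures; mean ± SEM of n = 3 independent biological replicates.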"}, "Plasmodium falciparum [5]": {"tested_on": "Plasmodium falciparum", "test": "Antimalarial activity against Plasmodium falciparum 3D7 infected in NOD-SCID IL-2Ry deficient mouse assessed as reduction in parasitemia at 50 mg/kg, po administered on day 3 to 6 and measured on day 7 by TER-119-PE and SYTO-19 dye based flow cytometry", "type": "functional, organism-based", "summary_of_the_method": "(§2)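 Humanized mouse infected with P. falciparum Pf3D7 0087/N9; oral dosing on Days 3–6 at 5 dose levels spanning 1–50 mg/kg. Parasitemia measured each treatment day and on Day 7. ED90 from non-linear fit of log Day-7 parasitemia against oral dose, relative to untreated controls.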"}, "Plasmodium falciparum [6]": {"tested_on": "Plasmodium falciparum", "test": "Antimalarial activity against Plasmodium falciparum NF54 incubated for 48 hrs by [3H]-hypoxanthine incorporation assay", "type": "functional, organism-based"}, "[7]": {"test": "Toxicity in C57BL/6 mouse at 20 mg/kg, po", "type": "organism-based", "details": "in vivo", "summary_of_the_method": "(§3)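 Male C57BL6 mice given one dose, 2 mg/kg iv or 20 mg/kg oral (n=3 per route), checked for signs of distress 24 h after dosing.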"}, "[8]": {"test": "Stability in rat liver microsomes incubated for 45 mins in presence of NADPH by chromatographic analysis", "type": "ADME, Microsome", "details": "0.75 h"}, "[9]": {"test": "Tmax in C57BL/6 mouse at 20 mg/kg, po measured upto 24 hrs by LCMS analysis", "type": "ADME, organism-based", "details": "in vivo"}, "Plasmodium falciparum [10]": {"tested_on": "Plasmodium falciparum", "test": "Antimalarial activity against asexual stage of Plasmodium falciparum 3D7 infected in erythrocytes assessed as reduction in parasite growth incubated for 48 hrs under hypoxic condition by Hoechst 33342 staining based flow cytometry", "type": "functional, organism-based", "details": "3D7, 48 h", "summary_of_the_method": "(§4)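 Asexual Dd2 and 3D7 parasites in erythrocytes; DNA content of infected cells measured by Hoechst 33342 staining and FACS. IC50 is the concentration giving 50% of the net fluorescence of untreated control cultures; mean ± SD of n = 3 separate determinations.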"}, "[11]": {"test": "Redox cycling activity of the compound […] measured after 45 mins by phenol red reagent based horseradish peroxidase coupled assay", "summary_of_the_method": "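Redox cycling EC50 determined by the phenol red horseradish peroxidase assay.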"}, "Plasmodium falciparum [12]": {"tested_on": "Plasmodium falciparum", "test": "Antimalarial activity against asexual stage of Plasmodium falciparum K1 assessed as reduction in parasite growth incubated for 96 hrs by SYBR Green I dye-based fluorescence assay", "type": "functional, organism-based", "details": "K1, 96 h", "summary_of_the_method": "as §1"}, "[13]": {"test": "Half life in C57BL/6 mouse at 20 mg/kg, po measured upto 24 hrs by LCMS analysis", "type": "ADME, organism-based", "details": "in vivo"}, "[14]": {"test": "AUC (0 to last) in C57BL/6 mouse at 20 mg/kg, po measured upto 24 hrs by LCMS analysis", "type": "ADME, organism-based", "set-up": "dose 20 mg/kg, time 0 - last, route oral", "details": "in vivo"}, "Plasmodium falciparum [15]": {"tested_on": "Plasmodium falciparum", "test": "Antimalarial activity against asexual stage of Plasmodium falciparum W2 assessed as reduction in parasite growth incubated for 96 hrs by SYBR Green I dye-based fluorescence assay", "type": "functional, organism-based", "details": "W2, 96 h"}, "[16]": {"test": "Solubility of compound at pH 7.4 measured after 24 hrs", "type": "physicochemical", "details": "buffer", "summary_of_the_method": "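Water solubility measured at pH 7.4.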"}, "Plasmodium falciparum [17]": {"tested_on": "Plasmodium falciparum", "test": "Antimalarial activity against asexual stage of Plasmodium falciparum Dd2 infected in erythrocytes assessed as reduction in parasite growth incubated for 48 hrs under hypoxic condition by Hoechst 33342 staining based flow cytometry", "type": "functional, organism-based", "details": "Dd2, 48 h", "summary_of_the_method": "as §4"}, "[18]": {"test": "Half life in C57BL/6 mouse at 2 mg/kg, iv measured upto 24 hrs by LCMS analysis", "type": "ADME, organism-based", "details": "in vivo"}, "CHO-K1": {"tested_on": "CHO-K1", "test": "Cytotoxicity against CHOK1 cells assessed as reduction in cell viability incubated for 48 hrs by CellTiter 96 aqueous one solution assay", "type": "cell-based", "details": "Cricetulus griseus, CHO-K1, 48 h", "summary_of_the_method": "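Cell growth measured by a tetrazolium dye assay. IC50 is the concentration reducing growth by 50% relative to untreated cultures; mean ± SD of n = 3 separate determinations.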"}, "Plasmodium falciparum [19]": {"tested_on": "Plasmodium falciparum", "test": "Antimalarial activity against Plasmodium falciparum 3D7 infected in orally dosed NOD-SCID IL-2Ry deficient mouse assessed as reduction in parasitemia administered on day 3 to 6 and measured on day 7 by TER-119-PE and SYTO-19 dye based flow cytometry", "type": "functional", "details": "3D7, po", "summary_of_the_method": "as §2"}, "[20]": {"test": "Volume of distribution in C57BL/6 mouse at 2 mg/kg, iv measured upto 24 hrs by LCMS analysis", "type": "ADME, organism-based", "details": "in vivo"}, "Plasmodium falciparum [21]": {"tested_on": "Plasmodium falciparum", "test": "Antimalarial activity against Plasmodium falciparum NF54 early gametocytes transfected with luciferase gene incubated for 48 hrs by luciferase reporter gene assay", "type": "functional, organism-based", "details": "NF54, 48 h", "summary_of_the_method": "(§5)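 Gametocytes of NF54-Pfs16-GFP-Luc, early (>95% stage II/III) or late (>90% stage IV/V); luciferase read-out. IC50 is the concentration giving 50% reduction of luminescence; mean ± SEM of n = 3 independent biological replicates.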"}, "[22]": {"test": "Toxicity in C57BL/6 mouse assessed as distress effect at 2 mg/kg, iv observed upto 24 hrs", "type": "organism-based", "details": "in vivo", "summary_of_the_method": "as §3"}, "Plasmodium falciparum [23]": {"tested_on": "Plasmodium falciparum", "test": "Antimalarial activity against Plasmodium falciparum TM90C2B incubated for 48 hrs by [3H]-hypoxanthine incorporation assay", "type": "functional, organism-based"}, "[24]": {"test": "Effective permeability of compound at pH 7.4 measured after 16 hrs PAMPA", "type": "ADME", "details": "pH 7.4, 16 h"}, "[25]": {"test": "Toxicity in C57BL/6 mouse assessed as distress effect at 20 mg/kg, po observed upto 24 hrs", "type": "organism-based", "details": "in vivo", "summary_of_the_method": "as §3"}, "[26]": {"test": "Toxicity in C57BL/6 mouse at 2 mg/kg, iv", "type": "organism-based", "details": "in vivo", "summary_of_the_method": "as §3"}, "[27]": {"test": "AUC (0 to last) at steady state in C57BL/6 mouse at 2 mg/kg, iv measured upto […] by LCMS analysis", "type": "ADME, organism-based", "set-up": "dose 2 mg/kg, time 0 - last, route intravenous", "details": "in vivo"}, "Plasmodium falciparum [28]": {"tested_on": "Plasmodium falciparum", "test": "Antimalarial activity against Plasmodium falciparum NF54 late gametocytes transfected with luciferase gene incubated for 48 hrs by luciferase reporter gene assay", "type": "functional, organism-based", "details": "NF54, 48 h", "summary_of_the_method": "as §5"}, "[29]": {"test": "Cmax in C57BL/6 mouse at 20 mg/kg, po measured upto 24 hrs by LCMS analysis", "type": "ADME, organism-based", "set-up": "dose 20 mg/kg, route oral", "details": "in vivo"}}, "note": "Active and inactive are the calls of the source. No cut-off for these calls is given here."}
{"smiles": "Cc1n(C(C)C)c2c([n+]1C(C)C)C(=O)c1ccccc1C2=O.[Br-]", "values": [{"measurement": "Time", "setting": "[1]", "value": 24, "unit": "h"}, {"measurement": "IC50", "setting": "Plasmodium falciparum [2]", "value": 1.9, "unit": "nM"}, {"measurement": "bioavailability", "setting": "[3]", "value": 5, "unit": "%"}, {"measurement": "IC50", "setting": "Plasmodium falciparum [4]", "value": 1.43, "unit": "nM"}, {"measurement": "Activity", "setting": "Plasmodium falciparum [5]", "value": "inactive"}, {"measurement": "IC50", "setting": "Plasmodium falciparum [6]", "value": 1, "unit": "nM"}, {"measurement": "Activity", "setting": "[7]", "value": "Non-Toxic"}, {"measurement": "Stability", "setting": "[8]", "value": "Stable"}, {"measurement": "Tmax", "setting": "[9]", "value": 2, "unit": "h"}, {"measurement": "IC50", "setting": "Plasmodium falciparum [10]", "value": 6.5, "unit": "nM"}, {"measurement": "Activity", "setting": "[11]", "value": "Active"}, {"measurement": "IC50", "setting": "Plasmodium falciparum [12]", "value": 2.5, "unit": "nM"}, {"measurement": "half-life", "setting": "[13]", "value": 11.3, "unit": "h"}, {"measurement": "AUClast", "setting": "[14]", "value": 69, "unit": "µmol·min/L"}, {"measurement": "IC50", "setting": "Plasmodium falciparum [15]", "value": 2.18, "unit": "nM"}, {"measurement": "solubility at 24 h", "setting": "[16]", "value": "> 100", "unit": "µM"}, {"measurement": "IC50", "setting": "Plasmodium falciparum [17]", "value": 4.7, "unit": "nM"}, {"measurement": "half-life", "setting": "[18]", "value": 1.4, "unit": "h"}, {"measurement": "IC50", "setting": "CHO-K1", "value": 56700, "unit": "nM"}, {"measurement": "ED90", "setting": "Plasmodium falciparum [19]", "value": 34, "unit": "mg/kg"}, {"measurement": "Vd", "setting": "[20]", "value": 8.3, "unit": "L/kg"}, {"measurement": "IC50", "setting": "Plasmodium falciparum [21]", "value": 72, "unit": "nM"}, {"measurement": "Activity", "setting": "[22]", "value": "Non-Toxic"}, {"measurement": "IC50", "setting": "Plasmodium falciparum [23]", "value": 1.6, "unit": "nM"}, {"measurement": "Peff", "setting": "[24]", "value": "Impermeable"}, {"measurement": "Activity", "setting": "[25]", "value": "Non-Toxic"}, {"measurement": "Activity", "setting": "[26]", "value": "Non-Toxic"}, {"measurement": "AUClast", "setting": "[27]", "value": 130, "unit": "µmol·min/L"}, {"measurement": "IC50", "setting": "Plasmodium falciparum [28]", "value": 653, "unit": "nM"}, {"measurement": "Cmax", "setting": "[29]", "value": 337, "unit": "nM"}]}
